Data published in ChEMBL document CHEMBL1914404, “Synthesis and biochemical evaluation of δ(2)-isoxazoline derivatives as DNA methyltransferase 1 inhibitors” (J Med Chem, 2011).
Activity calls are given as the source filed them. The calls are words filed in the database; no cut-off is given here.

How the values were obtained:
[1] = target: T1, DNA (cytosine-5)-methyltransferase 1 (Homo sapiens, UniProt P26358); experiment: Inhibition of human recombinant DNMT1 expressed in Sf9 cells assessed as remaining activity at 2 mM after 3 hrs by scintillation counting in presence of [3H]S-adenosyl methionine
How it was run: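 Single-point screen at 2 mM (compounds in DMSO, DMSO control) against 500 nM Sf9-expressed human DNMT1, hemimethylated oligo 0.4 μM, 0.7 μM [3H]AdoMet, pH 7.5 Tris buffer, 37 °C for 3 h; filter-bound tritium counted. Relative enzyme activity (% of control) as mean of three measurements with SD; inhibition >20% scored positive.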

HCT-116 [2] = experiment: Antiproliferative activity against human HCT116 cells assessed as growth inhibition by measuring doubling time after 72 hrs by trypan blue staining; format: functional, cell-based
How it was run: (§1)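 HCT116 colon carcinoma cells incubated 72 h with test compound at 300, 500 and 750 μM, azacytidine 1 μM as positive control, DMSO alone as control.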

HCT-116 [3] = experiment: Antiproliferative activity against human HCT116 cells assessed as growth inhibition by measuring proliferation rate after 72 hrs by trypan blue staining; format: functional, cell-based; how it was run: as §1
[4] = target: T1, DNA (cytosine-5)-methyltransferase 1; experiment: Inhibition of human recombinant DNMT1 expressed in Sf9 cells assessed as incorporation of [3H]S-adenosyl methionine into hemimethylated oligonucleotide substrate after 3 hrs by scintillation counting
[5] = target: T1, DNA (cytosine-5)-methyltransferase 1; experiment: Non-competitive inhibition of human recombinant DNMT1 expressed in Sf9 cells using oligonucleotide as substrate after 1 hr by scintillation counting
How it was run: (§2)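 Mode-of-inhibition assay: standard DNMT1 filter assay (500 nM enzyme) modified with inhibitor fixed at 150 μM and 1 h at 37 °C; either [3H]SAM or the oligo substrate concentration increased while the other held. Activity with inhibitor under standard conditions set as 100% inhibition; curves interpreted by the Lai and Wu model.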

[6] = target: T1, DNA (cytosine-5)-methyltransferase 1; experiment: Selectivity ratio of IC50 for procaine to compound for human recombinant DNMT1 expressed in Sf9 cells assessed as incorporation of [3H]S-adenosyl methionine into hemimethylated oligonucleotide substrate after 3 hrs by scintillation counting
HCT-116 [7] = experiment: Antiproliferative activity against human HCT116 cells after 72 hrs by trypan blue staining; format: functional; details: HCT-116, 72 h; how it was run: as §1
[8] = target: T1, DNA (cytosine-5)-methyltransferase 1; experiment: Competitive inhibition of human recombinant DNMT1 expressed in Sf9 cells using [3H]S-adenosyl methionine as substrate at 150 uM after 1 hr by scintillation counting; how it was run: as §2

T1 sequence (P26358 whole entry): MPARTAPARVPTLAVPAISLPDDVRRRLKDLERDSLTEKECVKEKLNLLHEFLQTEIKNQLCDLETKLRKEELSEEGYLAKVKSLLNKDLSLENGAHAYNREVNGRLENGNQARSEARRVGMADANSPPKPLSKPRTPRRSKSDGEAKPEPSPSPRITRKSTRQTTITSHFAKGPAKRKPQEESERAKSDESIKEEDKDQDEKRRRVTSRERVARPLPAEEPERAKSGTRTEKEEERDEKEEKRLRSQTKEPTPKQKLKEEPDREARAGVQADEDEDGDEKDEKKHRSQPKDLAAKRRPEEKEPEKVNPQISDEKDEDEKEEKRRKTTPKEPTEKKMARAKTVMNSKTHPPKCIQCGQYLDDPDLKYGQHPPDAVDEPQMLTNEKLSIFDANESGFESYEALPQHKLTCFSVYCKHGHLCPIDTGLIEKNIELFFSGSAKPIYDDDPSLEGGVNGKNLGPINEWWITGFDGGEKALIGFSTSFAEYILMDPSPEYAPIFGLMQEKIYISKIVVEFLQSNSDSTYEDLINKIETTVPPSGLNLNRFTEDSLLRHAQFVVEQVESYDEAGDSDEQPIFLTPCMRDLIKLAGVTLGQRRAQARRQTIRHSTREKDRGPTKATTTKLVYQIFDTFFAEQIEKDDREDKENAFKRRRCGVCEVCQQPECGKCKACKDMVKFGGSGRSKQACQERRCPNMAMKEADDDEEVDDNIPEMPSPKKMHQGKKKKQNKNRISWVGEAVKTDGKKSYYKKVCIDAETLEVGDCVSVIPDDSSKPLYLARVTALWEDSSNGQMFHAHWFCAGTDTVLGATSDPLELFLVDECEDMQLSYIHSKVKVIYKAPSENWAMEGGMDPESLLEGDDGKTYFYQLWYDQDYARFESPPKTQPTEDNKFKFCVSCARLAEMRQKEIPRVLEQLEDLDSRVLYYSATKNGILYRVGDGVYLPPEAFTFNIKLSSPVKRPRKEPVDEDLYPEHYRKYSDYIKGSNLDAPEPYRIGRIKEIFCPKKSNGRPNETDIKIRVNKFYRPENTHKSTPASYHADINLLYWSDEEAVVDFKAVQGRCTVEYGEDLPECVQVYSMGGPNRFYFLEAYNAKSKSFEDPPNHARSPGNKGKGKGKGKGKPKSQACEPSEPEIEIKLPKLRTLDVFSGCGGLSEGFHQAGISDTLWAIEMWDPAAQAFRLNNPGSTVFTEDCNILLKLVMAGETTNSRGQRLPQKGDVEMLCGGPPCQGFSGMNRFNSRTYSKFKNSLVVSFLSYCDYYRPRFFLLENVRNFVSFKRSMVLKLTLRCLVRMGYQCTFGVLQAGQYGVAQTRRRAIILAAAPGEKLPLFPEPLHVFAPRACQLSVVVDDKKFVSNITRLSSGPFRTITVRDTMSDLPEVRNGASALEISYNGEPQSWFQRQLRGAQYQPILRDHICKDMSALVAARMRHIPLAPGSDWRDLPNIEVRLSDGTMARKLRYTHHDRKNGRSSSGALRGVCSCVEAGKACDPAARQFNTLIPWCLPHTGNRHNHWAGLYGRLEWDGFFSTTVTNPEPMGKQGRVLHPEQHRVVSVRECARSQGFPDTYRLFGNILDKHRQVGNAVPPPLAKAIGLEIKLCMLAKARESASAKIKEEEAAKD

Row | Activity [1] | SMILES | other results
1 | inactive | CCN(CC)CCOC(=O)c1ccc(N)cc1 | 
2 | 17.1% | CN(C)CC1CC(Cc2ccccc2)=NO1 (configuration not stated) | 
3 | 0.3% | CN(C)CC1CC(c2ccc([N+](=O)[O-])cc2)=NO1 (configuration not stated) | IC50 [4]: 150 µM; inhibition [5]: Active; Ratio IC50 [6]: 10; GI50 (HCT-116 [7]): 360 µM; inhibition [8]: Active
4 | 3.3% | COc1ccc(C2=NOC(CN(C)C)C2)cc1 (configuration not stated) | 
5 | 20.2% | CN(C)CC1CC(c2ccc(N)cc2)=NO1 (configuration not stated) | IC50 [4]: 270 µM
6 | 3.8% | CN1CC2ON=C(Cc3ccc([N+](=O)[O-])cc3)C2C1 (configuration not stated) | IC50 [4]: 310 µM
7 | 88% | CN(C)CC1CC(c2ccc(O)cc2)=NO1 (configuration not stated) | 
8 | 23% | CN(C)CC1CC(c2ccc(C(=O)O)cc2)=NO1 (configuration not stated) | 
9 | 18.6% | Cc1ccc(S(=O)(=O)Oc2ccc(C3=NOC4CN(C)CC34)cc2)cc1 (configuration not stated) | 
10 | inactive | COc1ccc(CC2=NOC(CN(C)C)C2)cc1 (configuration not stated) | 
11 | 90.6% | Cc1ccc(S(=O)(=O)Oc2ccc(C3=NOC(CN(C)C)C3)cc2)cc1 (configuration not stated) | 

More lines, now with the values behind:

Row | SMILES | Activity [1] | other results
12 | O=[N+]([O-])c1ccc(C2=NC[C@H](CN3CCCC3)O2)cc1 |  | growth inhibition (GI) (HCT-116 [2]): inactive; growth inhibition (GI) (HCT-116 [3]): inactive
13 | CN1CC2ON=C(c3ccc(N)cc3)C2C1 (configuration not stated) | 5.1% | IC50 [4]: 570 µM
14 | CN1CC2ON=C(c3ccc(O)cc3)C2C1 (configuration not stated) | inactive | 
15 | COc1ccc(C2=NOC3CN(C)CC23)cc1 (configuration not stated) | 95.6% | 
16 | CN1CC2ON=C(Cc3ccc(N)cc3)C2C1 (configuration not stated) | 3.3% | 
17 | Nc1ncnc2c1ncn2[C@@H]1O[C@H](CSCC[C@H](N)C(=O)O)[C@@H](O)[C@H]1O | 0.5% | 
18 | CN(C)CC1CC(c2ccccc2)=NO1 (configuration not stated) | inactive | 
19 | CN(C)CC1CC(Cc2ccc(N)cc2)=NO1 (configuration not stated) | 28.3% | 
20 | O=C(O)[C@H](Cc1c[nH]c2ccccc12)N1C(=O)c2ccccc2C1=O | inactive | 
21 | CN1CC2ON=C(c3ccc(C(=O)O)cc3)C2C1 (configuration not stated) | inactive | 
22 | CN1CC2ON=C(Cc3ccccc3)C2C1 (configuration not stated) | 84% | 
23 | CN1CC2ON=C(c3ccc([N+](=O)[O-])cc3)C2C1 (configuration not stated) | 34.9% | 
24 | COc1ccc(CC2=NOC3CN(C)CC23)cc1 (configuration not stated) | 1.7% | IC50 [4]: 1130 µM
25 | CN1CC2ON=C(c3ccccc3)C2C1 (configuration not stated) | inactive | 
26 | CN(C)CC1CC(Cc2ccc([N+](=O)[O-])cc2)=NO1 (configuration not stated) | 14.8% | IC50 [4]: 1600 µM
